ChEMBL document CHEMBL1165928, “Synthesis and structure-activity relationships of 2-acylamino-4,6-diphenylpyridine derivatives as novel antagonists of GPR54” (Bioorg Med Chem, 2010)

Tests used:
KiSS-1 receptor [1] = biological target: T1, KiSS-1 receptor (Homo sapiens, UniProt Q969F8); test: Displacement of [125I]metastin(40-54) from human GPR54 receptor expressed in CHO cells after 60 mins by scintillation counting; assay type: cell-based
How it was run: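 Membranes came from CHO h175-KB34 cells stably expressing human GPR54, harvested at ≤50% confluency, homogenized with protease inhibitors, pelleted and stored at −80 °C. Binding used 135 pM 125I-metastin(40-54) in pH 7.4 Tris/Mg acetate/EGTA buffer with 1 mg/ml BSA, 60 min at 25 °C. Samples were filtered on 0.3% PEI-treated GF/C plates, washed three times, and filter radioactivity was counted.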

KiSS-1 receptor [2] = biological target: T1, KiSS-1 receptor; test: Antagonist activity at human GPR54 receptor expressed in CHO cells assessed as inhibition of metastin(40-54)-induced intracellular calcium mobilization by FLIPR assay; assay type: functional, cell-based
How it was run: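 Human GPR54 cell lines h175-KB33 and h175-16 were plated at 30,000 cells/well and cultured overnight. They were loaded 60 min at 37 °C with Fluo-3AM, 1.25 mM probenecid and 0.04% Pluronic F-127 in pH 7.4 Hepes salt buffer with 0.1% BSA, then washed. Ca2+ was read by FLIPR. Agonist was metastin(40-54) at 30 nM (h175-KB33) or 100 pM (h175-16).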

KiSS-1 receptor [3] = biological target: T1, KiSS-1 receptor; details: CHO, 10 uM

T1 sequence (Q969F8 whole entry): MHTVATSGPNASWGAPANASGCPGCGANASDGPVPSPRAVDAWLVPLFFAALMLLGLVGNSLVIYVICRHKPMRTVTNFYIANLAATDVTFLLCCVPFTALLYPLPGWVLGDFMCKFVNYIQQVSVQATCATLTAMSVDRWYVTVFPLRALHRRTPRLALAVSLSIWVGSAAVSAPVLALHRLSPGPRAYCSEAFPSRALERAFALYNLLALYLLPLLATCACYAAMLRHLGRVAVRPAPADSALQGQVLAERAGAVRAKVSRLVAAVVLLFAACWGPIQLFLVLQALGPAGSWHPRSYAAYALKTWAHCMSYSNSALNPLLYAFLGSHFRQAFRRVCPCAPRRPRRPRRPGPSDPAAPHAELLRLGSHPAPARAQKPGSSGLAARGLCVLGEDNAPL

| SMILES | IC50 (KiSS-1 receptor [1]) | IC50 (KiSS-1 receptor [2]) | inhibition (KiSS-1 receptor [3]) |
| --- | --- | --- | --- |
| N#Cc1c(-c2ccccc2C(=O)NCCN)cc(-c2ccccc2O)nc1NC(=O)c1cccs1 | 33000 nM | – | – |
| N#Cc1c(-c2cccc(NC(=O)CCN)c2)cc(-c2ccc(Cl)cc2O)nc1NC(=O)c1cccs1 | 9.8 nM | 4100 nM | – |
| N#Cc1c(-c2cccc(NC(=O)CCN)c2)cc(-c2ccc(Br)cc2O)nc1NC(=O)c1cccs1 | 19 nM | 6300 nM | – |
| N#Cc1c(-c2cccc(NC(=O)CCCN)c2)cc(-c2ccccc2O)nc1NC(=O)c1cccs1 | 34 nM | 1400 nM | – |
| N#Cc1c(-c2cccc(NC(=O)CCN)c2)cc(-c2ccc(F)cc2O)nc1NC(=O)c1ccco1 | 3.7 nM | 460 nM | – |
| N#Cc1c(-c2cccc(NC(=O)CCN)c2)cc(-c2ccccc2O)nc1NC(=O)c1ccccc1 | 51 nM | 24000 nM | – |
| N#Cc1c(-c2cccc(NC(=O)CCN)c2)cc(-c2ccc(F)cc2O)nc1NC(=O)c1cccs1 | 7.4 nM | 3600 nM | – |
| N#Cc1c(-c2cccc(NC(=O)CN)c2)cc(-c2ccccc2O)nc1NC(=O)c1cccs1 | 51 nM | 2800 nM | – |
| Cc1ccc(-c2cc(-c3cccc(NC(=O)CCN)c3)c(C#N)c(NC(=O)c3cccs3)n2)c(O)c1 | 12 nM | 910 nM | – |
| COc1ccc(C(=O)Nc2nc(-c3ccccc3O)cc(-c3cccc(C(=O)NCCN)c3)c2C#N)cc1 | 31 nM | – | – |
| COc1ccc(O)c(-c2cc(-c3cccc(NC(=O)CCN)c3)c(C#N)c(NC(=O)c3cccs3)n2)c1 | 480 nM | – | – |
| CC(C)(CN)CNC(=O)c1cccc(-c2cc(-c3ccc(F)cc3O)nc(NC(=O)c3ccco3)c2C#N)c1 | 11 nM | 2500 nM | – |
| COc1ccc(-c2cc(-c3cccc(NC(=O)CCN)c3)c(C#N)c(NC(=O)c3ccccc3)n2)c(O)c1 | 120 nM | – | – |
| N#Cc1c(-c2cccc(NC(=O)CCN)c2)cc(-c2ccccc2N)nc1NC(=O)c1ccccc1 | 890 nM | – | – |
| N#Cc1c(-c2cccc(N)c2)cc(-c2ccccc2O)nc1NC(=O)c1cccs1 | 2100 nM | – | – |
| COc1ccccc1C(=O)Nc1nc(-c2ccccc2O)cc(-c2cccc(C(=O)NCCN)c2)c1C#N | 45 nM | – | – |
| N#Cc1c(-c2cccc(C(=O)NCCN)c2)cc(-c2ccccc2O)nc1NC(=O)c1ccco1 | 14 nM | – | – |
| COc1ccccc1-c1cc(-c2cccc(N)c2)c(C#N)c(NC(=O)c2cccs2)n1 | > 30000 nM | – | – |
| N#Cc1c(-c2cccc(CO)c2)cc(-c2ccccc2O)nc1NC(=O)c1cccs1 | 1500 nM | – | 58% |
| Cc1c(-c2ccccc2O)nc(NC(=O)c2ccco2)c(C#N)c1-c1cccc(NC(=O)CCN)c1 | 1200 nM | – | – |
| COc1ccccc1C(=O)Nc1nc(-c2ccccc2O)cc(-c2cccc(C(=O)NC(C)(C)CN)c2)c1C#N | 32 nM | – | – |
| N#Cc1c(-c2ccc(C(=O)NCCN)cc2)cc(-c2ccccc2O)nc1NC(=O)c1cccs1 | 120 nM | – | – |
| COc1ccc(C(=O)Nc2nc(-c3ccccc3O)cc(-c3cccc(C(=O)NC(C)(C)CN)c3)c2C#N)cc1 | 32 nM | – | – |
| N#Cc1c(-c2cccc(C(=O)NCCN)c2)cc(-c2ccccc2O)nc1NC(=O)c1cccs1 | 45 nM | 5100 nM | – |
| N#Cc1c(-c2cccc(NC(=O)CCN)c2)cc(-c2ccccc2O)nc1NC(=O)c1cccs1 | 21 nM | 1100 nM | – |
| N#Cc1c(-c2cccc(CN)c2)cc(-c2ccccc2O)nc1NC(=O)c1cccs1 | 570 nM | – | – |
| CC(C)(CN)NC(=O)c1cccc(-c2cc(-c3ccccc3O)nc(NC(=O)c3ccco3)c2C#N)c1 | 15 nM | – | – |
| N#Cc1c(-c2cccc(NC(=O)CCN)c2)cc(-c2cc(Cl)ccc2O)nc1NC(=O)c1cccs1 | 490 nM | – | – |
| N#Cc1c(-c2cccc(C(=O)O)c2)cc(-c2ccccc2O)nc1NC(=O)c1cccs1 | 9900 nM | – | – |
| N#Cc1c(-c2cccc(C(=O)NCCN)c2)cc(-c2ccc(F)cc2O)nc1NC(=O)c1ccco1 | 8 nM | 660 nM | – |
